Columns and labels:
[1] = Toxicity in human SW620 cell xenografted athymic nude CD1 mouse assessed as maximum body weight loss at 10 mg/kg, ip administered 5 times daily for 5 days relative to control; assay type: organism-based, SW-620; details: in vivo, 120 h, time 5 day
How it was run: (§1)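 CD-1 nude mice carry palpable s.c. SW620 xenografts (~5×5 mm, 8-10 days), five per group. Treated i.p. daily for 5 days with saline, agent in 40% PEG 400/saline, etoposide phosphate 11.35 mg/kg (equal to 10 mg/kg etoposide), or both, agent given immediately before etoposide phosphate. Read-outs are median relative tumour volume, time to 4× volume (growth delay) and body weight.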

[2] = In vivo inhibition of DNA-PK in human SW620 cells xenografted athymic nude CD1 mouse assessed as potentiation of etoposide phosphate-induced antitumor activity by measuring tumor growth delay at 10 mg/kg, ip administered 5 times daily for 5 days (reference value: 2.7 day); assay type: functional, SW-620; details: time 5 day; how it was run: as §1
[3] = Cytotoxicity against Chinese hamster DNA-PK deficient V3 cells assessed as cell survival at 0.5 umol/L measured after 16 hrs by crystal violet staining based assay relative to control; assay type: toxicity, Cricetulus griseus; details: dose 0.5 µmol/L, read-out: Activity
How it was run: (§2)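 Exponentially growing cells exposed 16 h to agent (0.5 or 1.0 μmol/L), with or without etoposide or doxorubicin, at 0.5% DMSO final; controls get DMSO alone. Cells are then trypsinized, reseeded at 100–100,000 per dish in drug-free medium and grown 10–14 days. Colonies stained with crystal violet and counted automatically.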

[4] = Inhibition of DNA-PK in Chinese hamster DNA-PK proficient V3-YAC cells assessed as potentiation of ionizing radiation-induced cytotoxicity by measuring fold change in radiation LD90 at 0.5 umol/L preincubated for 1 hr followed by gamma-irradiation and measured after 16 hrs by crystal violet staining based assay relative to radiation alone; parameters: species or system Cricetulus griseus; details: dose 0.5 µmol/L; time 17 hrs; condition cancer
How it was run: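 V3-YAC Chinese hamster ovary cells (human DNA-PKcs YAC, kept in 500 μg/mL G-418), RPMI 1640/10% FBS. Cells reseeded drug-free, colonies crystal violet stained after 10–14 days; LD90 ratio without/with inhibitor (DMR90).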

[5] = Tmax in BALB/c mouse at 10 mg/kg, po by HPLC analysis; assay type: ADME, organism-based; details: in vivo
How it was run: (§3)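 Female BALB/c mice dosed 5 mg/kg i.v. in 10% DMSO/10% cyclodextrin in saline, or 10 mg/kg i.p. or orally at 1 mg/mL in 40% PEG400/saline. Plasma taken at 5, 10, 15, 30, 60, 90, 120, 180, 240 and 360 min, three mice per time. Acetonitrile precipitation, C18 HPLC with UV detection at 329 nm against a plasma standard curve. Parameters derived from mean concentrations.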

[6] = Cmax in BALB/c mouse at 10 mg/kg, po by HPLC analysis; assay type: ADME, organism-based; details: in vivo; how it was run: as §3
[7] = system: LoVo; assay: Cell cycle arrest in human LoVo cells assessed as increase in G1-phase cell population at 1 umol/L measured after 1 hr by propidium iodide staining based flow cytometry relative to control; assay type: toxicity; details: 1 µM, dose 1 µmol/L
How it was run: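 Asynchronous SW620 or LoVo cells, seeded 24 h earlier, given control or 1 μmol/L agent medium for 1 h before ionizing radiation, etoposide or doxorubicin, then incubated a further 16 h. Cells fixed in 70% ethanol, stained with propidium iodide (400 μg/mL) plus RNase (1 mg/mL), and analysed by 488 nm flow cytometry.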

[8] = Bioavailability in BALB/c mouse at 10 mg/kg, ip by HPLC analysis; assay type: ADME, organism-based; details: in vivo; how it was run: as §3
[9] = Elimination half life in BALB/c mouse at 10 mg/kg, po by HPLC analysis; assay type: ADME, organism-based; details: in vivo, read-out: beta t1/2; how it was run: as §3
[10] = Ratio of drug level in tumor to plasma of human SW620 cell xenografted athymic nude CD1 mouse at 10 mg/kg, ip measured after 240 mins by HPLC analysis; assay type: ADME, organism-based; details: tumor and plasma
How it was run: (§4)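 Female CD-1 nu/nu mice bearing s.c. flank SW620 tumours (1×10^7 cells, ~650 mm³ at 10–14 days) given 10 mg/kg i.p. Tissues snap frozen, homogenised 1:3 in PBS. Acetonitrile precipitation, C18 HPLC with acetate pH 5/acetonitrile 75:25 mobile phase, UV 329 nm; tissue levels by method of addition. Tissue/plasma ratio, mean of three mice per time.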

[11] = Inhibition of DNA-PK in Chinese hamster DNA-PK proficient V3-YAC cells assessed as potentiation of ionizing radiation-induced cytotoxicity by measuring radiation LD90 at 0.5 umol/L preincubated for 1 hr followed by gamma-irradiation and measured after 16 hrs by crystal violet staining based assay; parameters: species or system Cricetulus griseus; details: dose 0.5 µmol/L; time 17 hrs; condition cancer
How it was run: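 Clonogenic assay in V3/V3-YAC cells. Cells were then reseeded in drug-free medium, and crystal violet colonies were counted after 10–14 days. LD90 is the radiation dose killing 90%. DMR90 is LD90 without inhibitor divided by LD90 with inhibitor.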

[12] = Elimination half life in BALB/c mouse at 10 mg/kg, ip by HPLC analysis; assay type: ADME, organism-based; details: in vivo, read-out: beta t1/2; how it was run: as §3
[13] = Cmax in BALB/c mouse at 5 mg/kg, iv by HPLC analysis; assay type: ADME, organism-based; details: in vivo; how it was run: as §3
[14] = Growth inhibition of human LoVo cells measured after 5 days by crystal violet staining based assay; assay type: toxicity, cell-based; details: time 5 day
How it was run: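 LoVo and SW620 cells in 96-well plates under 5-day continuous exposure to agent, and growth measured relative to control.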

[15] = Ratio of drug level in liver to plasma of human SW620 cell xenografted athymic nude CD1 mouse at 10 mg/kg, ip measured after 60 mins by HPLC analysis; assay type: ADME, organism-based; how it was run: as §4
[16] = AUClast in BALB/c mouse at 5 mg/kg, iv by HPLC analysis; assay type: ADME, organism-based; details: in vivo; how it was run: as §3
[17] = Ratio of drug level in liver to plasma of human SW620 cell xenografted athymic nude CD1 mouse at 10 mg/kg, ip measured after 30 mins by HPLC analysis; assay type: ADME, organism-based; how it was run: as §4
[18] = Ratio of drug level in spleen to plasma of human SW620 cell xenografted athymic nude CD1 mouse at 10 mg/kg, ip measured after 30 mins by HPLC analysis; assay type: ADME, organism-based; how it was run: as §4
[19] = biological target: T1, DNA-dependent protein kinase catalytic subunit (Homo sapiens, UniProt P78527); details: SW620, dose 1.0 µmol/L, time 17.0 hrs
[20] = biological target: T1, DNA-dependent protein kinase catalytic subunit; details: LoVo, dose 1.0 µmol/L, time 17.0 hrs
[21] = Ratio of drug level in brain to plasma of human SW620 cell xenografted athymic nude CD1 mouse at 10 mg/kg, ip measured after 60 mins by HPLC analysis; assay type: ADME, organism-based; details: brain and plasma, read-out: BPR; how it was run: as §4
[22] = Cytotoxicity against Chinese hamster DNA-PK deficient V3 cells assessed as reduction in cell survival at 0.5 umol/L measured after 16 hrs in presence of etoposide by crystal violet staining based assay; assay type: toxicity, Cricetulus griseus; details: v3, 16 h, 0.5 µM, dose 0.5 µmol/L; how it was run: as §2
[23] = Bioavailability in BALB/c mouse at 5 mg/kg, iv by HPLC analysis; assay type: ADME, organism-based; details: in vivo; how it was run: as §3
[24] = Elimination half life in BALB/c mouse at 5 mg/kg, iv by HPLC analysis; assay type: ADME, organism-based; details: in vivo, read-out: beta t1/2; how it was run: as §3
[25] = Cytotoxicity against Chinese hamster DNA-PK proficient V3-YAC cells assessed as cell survival at 0.5 umol/L measured after 16 hrs by crystal violet staining based assay relative to control; assay type: toxicity, Cricetulus griseus; details: dose 0.5 µmol/L, read-out: Activity; how it was run: as §2

T1 sequence (P78527 whole entry): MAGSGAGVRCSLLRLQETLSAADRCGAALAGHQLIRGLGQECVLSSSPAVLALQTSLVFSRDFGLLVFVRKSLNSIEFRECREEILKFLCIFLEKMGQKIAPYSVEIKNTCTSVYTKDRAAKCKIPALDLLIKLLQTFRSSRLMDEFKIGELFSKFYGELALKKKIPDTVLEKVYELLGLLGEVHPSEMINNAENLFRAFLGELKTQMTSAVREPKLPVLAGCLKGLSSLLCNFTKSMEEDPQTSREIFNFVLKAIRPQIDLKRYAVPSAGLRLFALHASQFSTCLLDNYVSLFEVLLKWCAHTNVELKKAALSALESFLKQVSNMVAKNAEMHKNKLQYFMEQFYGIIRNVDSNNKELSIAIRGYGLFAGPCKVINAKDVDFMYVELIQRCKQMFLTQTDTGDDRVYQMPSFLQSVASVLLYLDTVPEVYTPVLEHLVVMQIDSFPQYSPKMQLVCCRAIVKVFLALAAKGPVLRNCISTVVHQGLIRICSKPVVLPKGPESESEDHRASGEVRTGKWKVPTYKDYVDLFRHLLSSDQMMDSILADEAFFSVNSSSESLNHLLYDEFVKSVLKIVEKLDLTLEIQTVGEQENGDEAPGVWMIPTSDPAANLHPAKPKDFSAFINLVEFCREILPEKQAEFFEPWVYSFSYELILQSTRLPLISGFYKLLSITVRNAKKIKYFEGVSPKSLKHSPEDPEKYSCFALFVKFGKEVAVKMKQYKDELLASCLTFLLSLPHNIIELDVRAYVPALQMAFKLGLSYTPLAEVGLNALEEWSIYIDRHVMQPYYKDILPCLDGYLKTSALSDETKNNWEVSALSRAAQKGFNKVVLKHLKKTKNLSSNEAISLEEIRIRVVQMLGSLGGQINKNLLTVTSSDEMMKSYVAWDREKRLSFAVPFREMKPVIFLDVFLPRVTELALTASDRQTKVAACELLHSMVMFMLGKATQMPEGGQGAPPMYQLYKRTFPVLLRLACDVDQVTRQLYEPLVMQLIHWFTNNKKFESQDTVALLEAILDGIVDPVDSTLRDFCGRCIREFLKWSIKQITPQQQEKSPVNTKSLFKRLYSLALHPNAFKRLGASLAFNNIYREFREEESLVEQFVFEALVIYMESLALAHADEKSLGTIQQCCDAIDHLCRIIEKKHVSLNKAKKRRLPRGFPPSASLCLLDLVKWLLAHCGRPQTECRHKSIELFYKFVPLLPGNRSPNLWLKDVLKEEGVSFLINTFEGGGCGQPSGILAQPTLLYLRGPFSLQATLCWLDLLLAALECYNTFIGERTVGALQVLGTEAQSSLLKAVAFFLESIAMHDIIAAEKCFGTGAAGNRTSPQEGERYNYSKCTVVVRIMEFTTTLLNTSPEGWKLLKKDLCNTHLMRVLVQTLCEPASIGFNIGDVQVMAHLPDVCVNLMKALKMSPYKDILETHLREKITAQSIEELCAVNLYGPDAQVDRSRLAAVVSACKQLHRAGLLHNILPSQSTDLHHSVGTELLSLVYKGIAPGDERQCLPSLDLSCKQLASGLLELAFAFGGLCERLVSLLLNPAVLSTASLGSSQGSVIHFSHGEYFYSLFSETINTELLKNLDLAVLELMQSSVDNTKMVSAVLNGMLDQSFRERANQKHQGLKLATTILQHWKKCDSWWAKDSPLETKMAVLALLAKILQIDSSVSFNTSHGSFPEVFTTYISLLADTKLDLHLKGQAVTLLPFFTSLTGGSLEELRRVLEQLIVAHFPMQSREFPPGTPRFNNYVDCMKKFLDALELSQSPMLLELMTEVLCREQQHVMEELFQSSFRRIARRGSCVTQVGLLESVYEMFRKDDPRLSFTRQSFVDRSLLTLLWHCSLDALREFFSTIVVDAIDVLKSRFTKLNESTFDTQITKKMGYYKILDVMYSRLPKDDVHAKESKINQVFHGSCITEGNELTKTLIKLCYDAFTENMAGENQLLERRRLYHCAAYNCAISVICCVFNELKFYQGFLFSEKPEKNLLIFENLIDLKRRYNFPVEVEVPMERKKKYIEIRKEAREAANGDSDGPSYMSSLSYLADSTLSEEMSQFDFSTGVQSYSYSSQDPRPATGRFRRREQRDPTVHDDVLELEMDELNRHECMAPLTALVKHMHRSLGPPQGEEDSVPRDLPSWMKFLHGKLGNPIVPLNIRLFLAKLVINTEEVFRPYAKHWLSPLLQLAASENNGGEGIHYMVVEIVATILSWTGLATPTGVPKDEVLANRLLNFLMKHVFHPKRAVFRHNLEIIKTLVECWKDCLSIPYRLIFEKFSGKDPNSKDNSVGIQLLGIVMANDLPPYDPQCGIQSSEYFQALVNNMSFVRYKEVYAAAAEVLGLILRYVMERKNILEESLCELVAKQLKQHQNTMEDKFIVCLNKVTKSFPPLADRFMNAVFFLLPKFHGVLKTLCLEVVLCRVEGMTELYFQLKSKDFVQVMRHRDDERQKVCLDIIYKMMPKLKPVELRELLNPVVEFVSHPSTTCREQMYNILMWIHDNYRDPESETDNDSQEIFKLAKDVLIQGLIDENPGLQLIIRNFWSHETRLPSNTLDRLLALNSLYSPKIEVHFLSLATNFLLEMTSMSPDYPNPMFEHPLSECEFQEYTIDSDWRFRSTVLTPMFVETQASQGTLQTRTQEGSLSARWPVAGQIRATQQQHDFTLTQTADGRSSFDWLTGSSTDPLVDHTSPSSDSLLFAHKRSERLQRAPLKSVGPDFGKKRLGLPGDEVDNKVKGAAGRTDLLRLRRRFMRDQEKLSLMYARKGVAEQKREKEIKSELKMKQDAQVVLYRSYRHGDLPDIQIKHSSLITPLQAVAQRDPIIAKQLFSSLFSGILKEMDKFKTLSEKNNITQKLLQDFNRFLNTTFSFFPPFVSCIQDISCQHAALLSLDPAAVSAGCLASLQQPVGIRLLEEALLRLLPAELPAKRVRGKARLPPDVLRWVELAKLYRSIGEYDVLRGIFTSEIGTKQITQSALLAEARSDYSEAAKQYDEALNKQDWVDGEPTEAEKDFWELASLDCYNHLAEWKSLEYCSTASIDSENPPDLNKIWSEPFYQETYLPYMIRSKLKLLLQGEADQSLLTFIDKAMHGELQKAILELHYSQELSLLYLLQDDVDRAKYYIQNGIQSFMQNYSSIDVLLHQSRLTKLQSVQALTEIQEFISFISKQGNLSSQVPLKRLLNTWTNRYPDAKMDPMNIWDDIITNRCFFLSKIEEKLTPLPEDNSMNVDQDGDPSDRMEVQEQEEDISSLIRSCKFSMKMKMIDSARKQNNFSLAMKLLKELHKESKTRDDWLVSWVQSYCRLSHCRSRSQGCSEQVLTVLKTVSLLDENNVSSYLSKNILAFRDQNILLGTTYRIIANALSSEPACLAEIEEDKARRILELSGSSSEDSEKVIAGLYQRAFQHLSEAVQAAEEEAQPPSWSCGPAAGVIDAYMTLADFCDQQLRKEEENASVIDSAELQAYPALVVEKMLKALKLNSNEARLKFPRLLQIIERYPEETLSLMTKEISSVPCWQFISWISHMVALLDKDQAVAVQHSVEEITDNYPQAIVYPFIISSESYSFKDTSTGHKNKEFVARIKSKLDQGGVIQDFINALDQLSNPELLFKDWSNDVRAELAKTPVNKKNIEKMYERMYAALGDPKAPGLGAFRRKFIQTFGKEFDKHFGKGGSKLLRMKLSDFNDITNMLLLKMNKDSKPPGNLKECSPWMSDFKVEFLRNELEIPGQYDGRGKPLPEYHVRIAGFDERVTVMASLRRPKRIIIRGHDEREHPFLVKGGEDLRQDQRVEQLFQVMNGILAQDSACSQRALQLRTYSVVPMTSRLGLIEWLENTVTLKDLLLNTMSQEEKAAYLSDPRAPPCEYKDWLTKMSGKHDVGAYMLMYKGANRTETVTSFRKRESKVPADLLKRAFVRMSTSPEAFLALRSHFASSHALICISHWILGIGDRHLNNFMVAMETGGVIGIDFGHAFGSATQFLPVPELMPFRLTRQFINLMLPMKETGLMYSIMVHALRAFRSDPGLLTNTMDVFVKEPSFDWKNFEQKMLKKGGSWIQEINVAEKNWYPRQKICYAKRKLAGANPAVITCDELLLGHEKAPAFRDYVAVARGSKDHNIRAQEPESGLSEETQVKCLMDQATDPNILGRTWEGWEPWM

## O=c1cc(N2CCOCC2)oc2c(-c3cccc4c3sc3ccccc34)cccc12
[1]
  Activity: 12%
[2]
  Time: 5.4 days
[3]
  viability at 16 h, 0.5 µM: 94%
[4]
  fold change (FC): 1.6
[5]
  Tmax: 30 min
[6]
  Cmax: 500 ng/mL
[7]
  Activity: 54%
[8]
  bioavailability: 100%
[9]
  half-life: 127 min
[10]
  Kp at 4 h: 4.6
[11]
  LD90: 2.8 Gy
[12]
  half-life: 53 min
[13]
  Cmax: 1600 ng/mL
[14]
  GI50 at 120 h: 0.52 µM
[15]
  Kp at 1 h: 5.4
[16]
  AUC(0-t): 1270 ng·h/mL
[17]
  Kp at 0.5 h: 11
[18]
  Kp at 0.5 h: 3.2
[19]
  LD90: 1.1 Gy
[20]
  LD90: 1 Gy
[21]
  Kp at 1 h: 3.2
[22]
  Activity: Toxic
[23]
  F: 100%
[24]
  half-life: 46 min
[25]
  viability at 16 h, 0.5 µM: 97%
